The values below come from ChEMBL document CHEMBL1268870 (J Med Chem, 2010).

The target of experiment [1] is T1, 5-hydroxytryptamine receptor 3A (Homo sapiens) (UniProt P46098).
T1 sequence (whole entry): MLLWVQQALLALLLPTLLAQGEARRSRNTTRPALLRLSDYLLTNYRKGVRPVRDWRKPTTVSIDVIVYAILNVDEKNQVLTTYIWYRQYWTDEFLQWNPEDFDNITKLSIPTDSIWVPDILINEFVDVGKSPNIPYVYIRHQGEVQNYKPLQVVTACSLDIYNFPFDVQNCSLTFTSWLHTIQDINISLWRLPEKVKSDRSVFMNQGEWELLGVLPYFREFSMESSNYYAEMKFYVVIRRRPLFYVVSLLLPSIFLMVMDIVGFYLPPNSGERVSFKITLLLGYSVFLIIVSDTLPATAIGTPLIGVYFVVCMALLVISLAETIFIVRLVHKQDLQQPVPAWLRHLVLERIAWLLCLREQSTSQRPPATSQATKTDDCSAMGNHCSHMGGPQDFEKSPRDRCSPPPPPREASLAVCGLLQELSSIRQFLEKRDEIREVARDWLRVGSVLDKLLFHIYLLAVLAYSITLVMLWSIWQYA
Kind of experiment: Displacement of [3H]GR65630 from 5HT3A receptor expressed in Xenopus oocyte.

The target in experiment [2] is T2, GABA-A receptor; alpha-1/beta-2/gamma-2 (Homo sapiens) (UniProt P14867+P47870+P18507). Kind of experiment: Allosteric modulation of human GABAA alpha-1-beta-2-gamma-2 receptor expressed in Xenopus laevis assessed as enhancement of [3H]flunitrazepam binding up to 10 uM.
Experiment [3] deals with T1, 5-hydroxytryptamine receptor 3A (Homo sapiens). Kind of experiment: Inhibition of 5HT3A receptor expressed in Xenopus oocyte at 9 uM. The essentials:
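Oocytes injected with ~50 ng human 5-HT3A cRNA. Two-electrode voltage clamp at −50 mV, room temperature, ND96. Compound was pre-applied for 30 s, then co-applied with 100 μM 5-HT for 30 s. Peak current was expressed as a percentage of the mean of the flanking 100 μM 5-HT control currents. Fixed compound concentration of 9 μM.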

A short description of experiment [4]: Inhibition of Torpedo nAChR expressed in Xenopus oocyte assessed as inhibition of ACh-induced channel current.
The subject of another experiment is Xenopus laevis. As to the kind of experiment: Anesthetic potency in Xenopus laevis. Format: functional, organism-based.
Experiment [5] has as its target T2, GABA-A receptor; alpha-1/beta-2/gamma-2 (Homo sapiens). As to the kind of experiment: Agonist activity at human GABA-A alpha-1-beta-2-gamma-2 receptor expressed in Xenopus laevis assessed as increase in channel current at 10 uM by electrophysiology relative to control. Format: functional.
Another experiment relates to Torpedo. Kind of experiment: Binding affinity to Torpedo nAChR assessed as photoincorporation in to membrane. The class given is cell membranes. Particulars: tested as the 3H-labelled form. The procedure, abridged: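 Torpedo californica nAChR-rich membranes at 2 mg/mL in Torpedo saline pH 7.0 with 1 mM oxidized glutathione. Incubated 40 min at room temperature with 0.3 μM tritiated probe, ± carbamylcholine, proadifen, tetracaine or PCP, then irradiated at 365 nm for 30 min on ice. Subunits separated by SDS-PAGE. Incorporation measured by fluorography and by scintillation counting of excised bands (two parallel labelings).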

Experiment [6] has as its target T1, 5-hydroxytryptamine receptor 3A (Homo sapiens). Kind of experiment: Inhibition of 5HT3A receptor expressed in Xenopus oocyte at 20 uM.
In experiment [7] the target is T2, GABA-A receptor; alpha-1/beta-2/gamma-2 (Homo sapiens). Kind of experiment: Allosteric modulation of human GABAA alpha-1-beta-2-gamma-2 receptor expressed in Xenopus laevis assessed as enhancement of [3H]mucimol binding up to 10 uM.
The species entered for the next experiment is Homo sapiens. Kind of experiment: Agonist activity at human GABA-A alpha-1-beta-2-gamma-2 receptor expressed in Xenopus laevis assessed as increase in channel current at saturated concentration by electrophysiology relative to control. The class given is functional.
The target in experiment [8] is T2, GABA-A receptor; alpha-1/beta-2/gamma-2 (Homo sapiens). Kind of experiment: Agonist activity at human GABA-A alpha-1-beta-2-gamma-2 receptor expressed in Xenopus laevis assessed as increase in channel current at 5 uM by electrophysiology relative to control. Format: functional.
For experiment [9] the target is unchanged. Kind of experiment: Agonist activity at human GABAA alpha-1-beta-2-gamma-2 mutant receptor expressed in Xenopus laevis assessed as increase in channel current at 5 uM by electrophysiology relative to control. The class given is functional. The essentials:
(§1)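 Oocytes expressing human α1β2(M286W)γ2L GABA-A receptor. Two-electrode voltage clamp at −50 mV, room temperature, ND96 pH 7.5. […] Applications lasted 15–20 s with ~3 min washes.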

Experiment [10] shares this target. Kind of experiment: Agonist activity at human GABAA alpha-1-beta-2-gamma-2 mutant receptor expressed in Xenopus laevis assessed as increase in channel current at 10 uM by electrophysiology relative to control. Format: functional. The essentials:
as §1

SMILES strings stand for the structures. The source made the active and inactive calls. The calls are words filed in the database; no cut-off is given here.

Turning to `CCOC(=O)c1cncn1[C@H](C)c1ccccc1`, the outcome in [1] was inactive. Further, the outcome in [2] was Active.

The compound `CCOC(=O)c1cncn1[C@H](C)c1ccc(C2(C(F)(F)F)N=N2)cc1` registered an inhibition in experiment [3] of 34%. Moreover, the IC50 in experiment [4] worked out at 11.3 µM. The compound also gave an EC50 with Xenopus laevis of 17.1 µM. In addition, the Imax in experiment [5] was determined as 0.73%.

For `CCOC(=O)c1cncn1C(C)c1ccc(C2(C(F)(F)F)N=N2)cc1` (stereo unspecified), the IC50 in experiment [4] came out at 4.1 µM. Besides, the outcome in the experiment with Torpedo was Active. For the same compound, the outcome in experiment [1], in experiment [2] and in experiment [7] was inactive. In [6], this compound displayed an inhibition of 1.7%. Moreover, the Activity in the experiment filed under Homo sapiens turned out to be 1.3%.

`CCOC(=O)c1cncn1[C@@H](C)c1ccc(C2(C(F)(F)F)N=N2)cc1` yielded an inhibition in experiment [3] of 29%. Besides, the IC50 in experiment [4] was determined as 4.7 µM. In addition, the fold change (FC) was determined as 2.2 in experiment [8], 1.8 in [9], 2.2 in experiment [10] and 3 in experiment [5]. Besides, the EC50 in the experiment with Xenopus laevis is 4.9 µM. Further, in [5], the Imax came to 0.9%.
